From the RNAGym collection of RNA variant scans (doi:10.1126/science.aae0568) come the findings set out here.

Variants at the floor of the assay were thinned out.

B1: tRNA (parent)
chain: GUUCCGUUGGCGUAAUGGUAACGCGUCUCCCUCCUAAGGAGAAGACUGCGGGUUCGAGUCCCGUACGGAACG

The variants in this data set derive from B1. Kind of data set: yeast fitness relative to wild type (ratio to wild type); higher = fitter; tRNA-Arg(CCU), competitive growth, 37 C, YPD. In short, it runs like this:
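The tRNA-Arg(CCU) gene variants were made by chemical synthesis with a 3% per-site mutation rate at 69 sites and inserted at the native genomic locus of Saccharomyces cerevisiae. After pooling, the strains were competed in YPD at 37°C for 24 hours in six parallel replicates. Gene amplicons from the start population and each end population were read by 100-nucleotide paired-end sequencing, and Darwinian fitness relative to wild type was taken from genotype frequency changes. Genotypes needed ≥ 100 starting reads, and estimates < 0.5 were set to 0.5.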
GUCCCGUUGGCGUAAUGGUAAGGCGUCUCCCUCCUAAGGAGAAGACUGCGGGUUCGAGUCCUGUACGGAACG: the yeast fitness worked out at 0.64. Turning to GUUCCAUUGGCGUUAUGGUAUCGCCUCUCCCUCCUAAGGAGAAGACUGCGGGUUCGAGUUAGGUACGGAACG, the yeast fitness is ≤ 0.5. As to GUUACGUUGGCGUAAUGGUACCGCGUCUCCCUCCUAAGGAGAAGACUGCGGGUUCGAGUCCCGUACGGAACG, the yeast fitness amounted to 0.775.

GUUCCGUUAGGGGAAUGGUAACCCGUCUCCCUCUUAAGGAGAAGACUGUGGGUUCGAGCCCCGUAUGGAACG: the yeast fitness is ≤ 0.5. The result for GUUCCGUUGGCGUAAUGGUAACGCGGGUCCCACCUAAGGUGAAGACUGCGGGUUCGAGUCCCGUACGGAACG reads ≤ 0.5. Next, GGUCCGUUCGCGUAGUGGUAACGCGUCUCCCUCCUAAGGAGAAGACUCCGAGUUCGAGUCCCGUACGGAACG: ≤ 0.5. Next, GUUCCGUUGGCGUAAUGGUAACGCGUCUCCCUGCUUAGGAGAAGACUGCGGGUUCGUGUCCCGUACGGAACG: 0.581; GUUCCGUUGGCGUAAUGGUAACGCGUCUCCCUCCUAACGAGCAGACUGAGGGUUCGAGUCCCGUACGGAACG: ≤ 0.5; GUUCCGUUGGAGUAAUGGUAACGCGUCUCCCUCCUAAGGAGAAGACUGCGGGUUCGAGUCCCGUACCGAACG: 0.574.

For GUUCCGUUGGCGCUAUGGUAACGCGUCUCCCUCCUAAGGACAAGACUGCGGGUUCGAGUCCCGUACGGAACG, the yeast fitness was found to be 0.603.

GUUCCGUUGGCGUAGUGGUAACGAGUCUCCCUCCUAAGGAGAAGACUGCGGGUGCGAGUCCCGUCCGGAACG: the yeast fitness is ≤ 0.5. In the case of GUUCCGUAGGCGUAAUGCUAACGCCUCUCCCUCCUAAGGAGAAGUCUGGGGGUUCGAGUCCCGUACGGAACG, the yeast fitness is ≤ 0.5. Next, GUUCCGUUGGCGUAAUGGUAACCCGUCUCCCUCCUAAGGAGAACACUGUGGGUUCGAGUCCCGUACGGAACG: ≤ 0.5; GUUCCGUUGGCGUAAUGGUACCGCGUCUCCCUCCUCAGGAGAAGACUGCGGGUUCGAGUCCCGUACGGAACG: 0.697; GUUCCGUCGGCGUAAUGGUAACGCGACUCCCUCCUAAGGUGAAGACUGCGGGUUCGAGUCCCGUACGGAACG: 0.613.

Consider GUUCCGUUGGCGUAAUGGUAACGCGGCUCCCUCCUAAGGAGAAGACUGCGGGUUCGAGUCUCGUACGGAACG, for which the yeast fitness turned out to be 0.864. Take GUUCCGAUGGCGUAAUGGUAACGCGUCUCCCUCCUAAGGAGAAGACAGCGGGUUCGAGUCCCGUGCGGAACG: the yeast fitness was 0.523.

For GUUCCGUUGGCGUAAUGGUAACGUGUCUCCCCCCUUGGGAGAAGACUGCGGGUACGAGUCCCGUACGGAACG, the yeast fitness is ≤ 0.5. Next, GUUCCGUUGGCGUAAUGGUAACGCAUCUCCCUCCUAAGGAGAAGAAUGCGGCUUCGAGUCCCGUACGGAACG: 0.615; GUUCCGUUGGAGUAAUGGCAACGCGUCUCCCUCCUAAGGAGAAGACUGCGGGUUCGAGUCCCGUACGGAACG: 0.706; GUUCCGUUGGGGUCAUGGUAACGCGUCUCUCUCCUAAGGAGAAGACUGCGGGUUCGAGUCCCGUACUGAACG: ≤ 0.5. Regarding GUUCCGUUGGCGUAAUGGUAACGCGUCUCCCUCCUAAGGAGAUGACUCCGGGUUCGAGUGCCAUACGGAACG, the yeast fitness was ≤ 0.5. As to GUUCCGUUGGCCUAAUGGUAAUGCGUCUCCCUCCUAAGGAGAAGACUGCGGGUUCGAGUCCCGUACGGAACG, the yeast fitness is 0.955. The result for GUUCCGUUGACGUAAUGGUAACGCGUCUCCCUCCUAAGGAGAAGACUGCGGGUUCGAGUCCCAUACGGAACG reads 0.698; that for GUUCCGUUGGCGUAAUAGUGACGCGUCUCCUUCCCAAGGAGAAGACUGCGGGUUCGGGUCCCGUACGGAACG, 0.573; that for GUUCUGUUGGCGUAAUGGUAACGCGUCUCCCUCCUAAGGAGAAGACUGCGGGUUCGAGUCCCGUUCGGUACG, 0.623.

For GUUCCGUUGGCGUAAUGGUAACGCGUCUCCCUCCUAAGGAGAAGACCGCGGGUUCGAGUCCCGUACGGUACG, the yeast fitness stood at 1.08. The result for GUUCAGUUGGUGCAAUGGUAACGCGUCUCCCUCCUAAGGAGAAGACUGCGGGUUCGAGUCCCGUACGGAACG reads 0.57; that for GUUCCGUUGGAGUAAUGGUAACGCGUCUCCCUCCAAAGGAGAAGACUGCGGGAUCGAGUCCCGUACGGAACG, ≤ 0.5.

Turning to GUUCCGUUGGCGCAAUGGUAACGCGUCUCCCUCCUAUGGAGUAGACUGCGGGUUCGAGUCCCGUAAGGCACG, the yeast fitness was ≤ 0.5. The result for GUUCCGUUGGCAUAAUGGUAACGCGUCUCCCUCCUAAGGCGAAGACUGCGGGUUCGAGUCACGUACGGAACG reads ≤ 0.5; that for GUUCCGUUAGAGUAAUGGUGACGCGUCUCCCUCCUAAGGAGUAGACUGCGGGUUCGAGUCCCGUACGCACCG, 0.554; that for GUGCCGUUGGCGUAAUGGUCGCGCGUCUCCCUCCUAAGGAGAAGACUGCGGGUUCGAGUCCCGUACGGAACG, 0.798. On to GUUCCGUUGGGGUAAUGGUAACGCGUCUCCCUCCUAAGGAGAAGACUGCGGGUUCGAGUCCCGUACUGCACG, for which the yeast fitness was found to be 0.528. For the variant GUUCCGUUGGCGUAAUGGUAACGGGCCUCCCACCUCAGGAGAAGACUGGGCGUUCGAGUCCCGUAUGAAACG, the yeast fitness was ≤ 0.5. The result for GUUCCGUUGGCGUAAUGGUAACGCGUCUCCCUCCUAAGGAGAAGAGUGCGGGUUCGAGUCCCGAACGGAACG reads 0.889; that for GUUCCAUAGGCGUAAUGGUAACCCGUCUCCCUCCUAAGGAGAAGACUGCGGGUUCGAGUCCCGUACGGAACG, ≤ 0.5. Next, GUACCGUUGGCGUAAUGGUAACGCGUCUCCCUCCUAAGGAGAAGACUGCGGGUUUCAGUCCCGUACGGAACG: ≤ 0.5.
